Columns and labels:
Cytochrome P450 2C9 = Cytochrome P450 2C9 (Homo sapiens, UniProt P11712); experiment: Inhibition of CYP2C9 (unknown origin)
[1] = Aqueous kinetic solubility of the compound in pH 7.4 PBS buffer; type: physicochemical
Cytochrome P450 2D6 = Cytochrome P450 2D6 (Homo sapiens, UniProt P10635); experiment: Inhibition of CYP2D6 (unknown origin)
Cytochrome P450 2C19 = Cytochrome P450 2C19 (Homo sapiens, UniProt P33261); experiment: Inhibition of CYP2C19 (unknown origin)
Liver microsome [2] = experiment: Metabolic stability in rat liver microsomes assessed as compound remaining at 10 uM after 30 mins; type: ADME; details: 0.5 h
In short: (§1)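 Compound at 10 µM was incubated for 30 min with liver microsomes (H = human, R = rat). Stability was expressed as percent of compound remaining.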

Liver microsome [3] = experiment: Metabolic stability in human liver microsomes assessed as compound remaining at 10 uM after 30 mins; type: ADME; details: 0.5 h; in short: as §1
[4] = target: T1, Retinol-binding protein 4 (Homo sapiens, UniProt P02753)
[5] = target: T1, Retinol-binding protein 4; remark: listed apart in the source
[6] = Apparent half-life of the terminal phase of elimination in Sprague-Dawley rat plasma at 5 mg/kg, po; type: ADME, organism-based; parameters: dose 5 mg/kg, route oral; details: read-out: betat1/2(app) (converted)
In short: (§2)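 Adult male Sprague-Dawley rats, drug-naive, three per group. Plasma levels gave the terminal-phase half-life. Bioavailability F = (AUCINF po × dose iv) ÷ (AUCINF iv × dose po), using a 0.5 mg/kg iv reference group.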

[7] = Cmax in Sprague-Dawley rat plasma at 0.5 mg/kg, iv; type: ADME, organism-based; parameters: dose 0.5 mg/kg, route intravenous
In short: (§3)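 Groups of three drug-naive adult male Sprague-Dawley rats. Dosing was iv at 0.5 mg/kg once on day 0, or po at 5 mg/kg once on day 0 or once daily from day 0 to day 6. Cmax is the maximum observed plasma concentration. Pre-dose plasma was also sampled on day 6, and urine was collected 0–48 h after iv dosing.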

[8] = AUClast in Sprague-Dawley rat plasma at 0.5 mg/kg, iv; type: ADME, organism-based; parameters: time 0 - last, dose 0.5 mg/kg, route intravenous
In short: (§4)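 Single intravenous dose of 0.5 mg/kg given on day 0 to a group of three drug-naive adult male Sprague-Dawley rats. Compound was measured in plasma over time, and urine was collected from 0 to 48 h. AUClast runs from 0 to the last quantifiable time point; AUC(0–inf) is extrapolated to infinity. Values are group means.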

[9] = AUC (0 to infinity) in Sprague-Dawley rat plasma at 0.5 mg/kg, iv; type: ADME, organism-based; parameters: time infinity, dose 0.5 mg/kg, route intravenous; in short: as §4
[10] = Volume of distribution at steady state in Sprague-Dawley rat plasma at 0.5 mg/kg, iv; type: ADME, organism-based; parameters: dose 0.5 mg/kg, route intravenous; details: read-out: Vdss
In short: (§5)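 Three drug-naive adult male Sprague-Dawley rats per group, given a single iv dose on day 0. Compound was measured in plasma over time. Parameters were derived from the plasma concentration–time curve: terminal-phase half-life, total body clearance, and steady-state volume of distribution. Urine was also collected from 0 to 48 h.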

[11] = AUClast in Sprague-Dawley rat plasma at 5 mg/kg, po; type: ADME, organism-based; parameters: time 0 - last, dose 5 mg/kg, route oral
In short: (§6)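 Oral dosing at 5 mg/kg in groups of three drug-naive adult male Sprague-Dawley rats, given either once on day 0 or once daily from day 0 to day 6. Plasma was sampled after the day 0 or day 6 dose. AUClast runs from 0 to the last quantifiable point; AUC(0–inf) is extrapolated to infinity. Values are means.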

in vivo [12] = details: Sprague-Dawley, rat, plasma, po, 5 mg/kg
[13] = Clearance in Sprague-Dawley rat plasma at 0.5 mg/kg, iv; type: ADME, organism-based; parameters: dose 0.5 mg/kg, route intravenous; in short: as §5
[14] = Apparent half-life of the terminal phase of elimination in Sprague-Dawley rat plasma at 0.5 mg/kg, iv; type: ADME, organism-based; parameters: dose 0.5 mg/kg, route intravenous; details: read-out: betat1/2(app) (converted); in short: as §5
[15] = AUC (0 to infinity) in Sprague-Dawley rat plasma at 5 mg/kg, po; type: ADME, organism-based; parameters: time infinity, dose 5 mg/kg, route oral; in short: as §6
in vivo [16] = details: Sprague-Dawley, rat, plasma, iv, 0.5 mg/kg
[17] = Cmax in Sprague-Dawley rat plasma at 5 mg/kg, po; type: ADME, organism-based; parameters: dose 5 mg/kg, route oral; in short: as §3
Cytochrome P450 3A4 = Cytochrome P450 3A4 (Homo sapiens, UniProt P08684); experiment: Inhibition of CYP3A4 (unknown origin)
Sequence of Cytochrome P450 3A4 (P08684 whole entry): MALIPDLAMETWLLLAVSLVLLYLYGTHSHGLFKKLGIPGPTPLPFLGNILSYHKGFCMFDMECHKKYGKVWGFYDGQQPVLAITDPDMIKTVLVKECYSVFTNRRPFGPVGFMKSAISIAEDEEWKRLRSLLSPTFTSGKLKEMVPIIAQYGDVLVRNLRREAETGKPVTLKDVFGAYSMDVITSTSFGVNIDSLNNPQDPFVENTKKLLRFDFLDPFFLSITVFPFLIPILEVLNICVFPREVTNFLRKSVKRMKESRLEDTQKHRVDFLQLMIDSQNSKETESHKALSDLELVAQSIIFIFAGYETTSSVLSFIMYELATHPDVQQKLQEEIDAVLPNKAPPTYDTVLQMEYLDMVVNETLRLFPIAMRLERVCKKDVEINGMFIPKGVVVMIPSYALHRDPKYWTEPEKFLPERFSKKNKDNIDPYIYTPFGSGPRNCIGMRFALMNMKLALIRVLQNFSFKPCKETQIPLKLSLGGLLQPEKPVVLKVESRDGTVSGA

[18] = Oral bioavailability in Sprague-Dawley rat plasma at 5 mg/kg; type: ADME, organism-based; in short: as §2

Sequence of Cytochrome P450 2C9 (P11712 whole entry): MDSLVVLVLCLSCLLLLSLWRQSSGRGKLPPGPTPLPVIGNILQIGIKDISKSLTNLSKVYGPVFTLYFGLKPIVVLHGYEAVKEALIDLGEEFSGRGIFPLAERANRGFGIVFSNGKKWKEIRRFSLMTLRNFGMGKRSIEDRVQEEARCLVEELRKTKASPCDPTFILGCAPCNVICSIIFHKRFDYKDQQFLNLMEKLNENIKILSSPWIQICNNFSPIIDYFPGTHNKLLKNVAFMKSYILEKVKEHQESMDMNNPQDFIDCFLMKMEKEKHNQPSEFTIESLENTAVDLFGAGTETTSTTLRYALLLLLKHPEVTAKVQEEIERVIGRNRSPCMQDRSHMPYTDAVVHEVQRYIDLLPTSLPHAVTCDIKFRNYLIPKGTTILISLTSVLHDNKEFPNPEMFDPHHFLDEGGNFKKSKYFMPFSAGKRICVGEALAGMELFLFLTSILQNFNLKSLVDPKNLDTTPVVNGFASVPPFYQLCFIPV
Sequence of Cytochrome P450 2D6 (P10635 whole entry): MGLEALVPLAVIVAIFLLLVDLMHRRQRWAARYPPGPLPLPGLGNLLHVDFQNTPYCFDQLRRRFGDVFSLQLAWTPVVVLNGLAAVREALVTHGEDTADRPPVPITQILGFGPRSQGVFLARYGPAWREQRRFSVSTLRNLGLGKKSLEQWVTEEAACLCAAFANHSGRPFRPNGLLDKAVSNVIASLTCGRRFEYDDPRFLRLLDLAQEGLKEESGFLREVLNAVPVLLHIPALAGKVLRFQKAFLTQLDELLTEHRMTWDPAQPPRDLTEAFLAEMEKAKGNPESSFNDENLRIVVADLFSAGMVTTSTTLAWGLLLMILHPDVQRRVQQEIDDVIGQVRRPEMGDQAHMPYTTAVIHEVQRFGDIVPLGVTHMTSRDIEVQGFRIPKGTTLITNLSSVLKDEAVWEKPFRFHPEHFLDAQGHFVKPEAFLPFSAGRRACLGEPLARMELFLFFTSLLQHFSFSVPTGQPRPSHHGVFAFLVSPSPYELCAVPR
Sequence of Cytochrome P450 2C19 (P33261 whole entry): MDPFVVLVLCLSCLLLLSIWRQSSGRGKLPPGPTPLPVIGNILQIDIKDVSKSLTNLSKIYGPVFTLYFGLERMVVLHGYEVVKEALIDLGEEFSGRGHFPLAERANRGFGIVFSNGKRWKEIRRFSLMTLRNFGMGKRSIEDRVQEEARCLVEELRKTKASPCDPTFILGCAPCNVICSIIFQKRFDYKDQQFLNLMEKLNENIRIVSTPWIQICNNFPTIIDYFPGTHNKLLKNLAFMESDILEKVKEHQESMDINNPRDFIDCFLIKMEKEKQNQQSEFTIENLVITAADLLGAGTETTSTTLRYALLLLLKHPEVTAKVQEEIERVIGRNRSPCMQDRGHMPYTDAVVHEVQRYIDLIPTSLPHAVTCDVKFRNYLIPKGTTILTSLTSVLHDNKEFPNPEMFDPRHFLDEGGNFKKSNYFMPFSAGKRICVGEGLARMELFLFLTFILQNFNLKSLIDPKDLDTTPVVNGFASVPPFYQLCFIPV

SMILES | Kinetic_solubility [1] [µM] | Stability (Liver microsome [2]) [%] | Stability (Liver microsome [3]) [%] | IC50 [4] [µM] | IC50 [5] [µM] | further results
O=C(O)c1ccccc1NC(=O)N1CCC(c2ccccc2C(F)(F)F)CC1 | 57 | 85 | 3 |  |  | IC50 (Cytochrome P450 2C9): > 100 µM; IC50 (Cytochrome P450 2D6): 100 µM; IC50 (Cytochrome P450 2C19): 52 µM
CS(=O)(=O)NC(=O)c1ccccc1NC(=O)N1CCC(c2ccccc2C(F)(F)F)CC1 |  |  |  | 0.298 |  | 
O=C(NS(=O)(=O)C1CC1)c1ccccc1NC(=O)N1CCC(c2ccccc2C(F)(F)F)CC1 |  |  |  | 0.244 | 5.31 | 
O=C(NS(=O)(=O)c1ccccc1)c1ccccc1NC(=O)N1CCC(c2ccccc2C(F)(F)F)CC1 |  |  |  | > 3 |  | 
O=C(O)C(=O)N1CCC(c2ccccc2C(F)(F)F)CC1 |  |  |  | 0.234 | 3.13 | 
O=C(O)CC(=O)N1CCC(c2ccccc2C(F)(F)F)CC1 |  |  |  | 1.47 |  | 
O=C(O)CCC(=O)N1CCC(c2ccccc2C(F)(F)F)CC1 |  |  |  | > 3 |  | 
CN(CCOc1ccccc1C(F)(F)F)C(=O)Nc1ccccc1C(=O)O |  |  |  | 1.9 | 2.65 | 
CN(CCOc1ccc(Cl)cc1C(C)(C)C)C(=O)Nc1ccccc1C(=O)O |  |  |  | > 3 |  | 
CN(CCOc1ccccc1C(C)(C)C)C(=O)Nc1ccccc1C(=O)O |  |  | 1.1 |  |  | 
CN(CCOc1ccc(F)cc1C(C)(C)C)C(=O)Nc1ccccc1C(=O)O |  |  | 3.2 | 0.141 |  | 
O=C(O)c1ccccc1NC(=O)N1CCc2ccccc2CC1 |  |  |  | > 3 |  | 
O=C(O)c1ccccc1NC(=O)N1C[C@@H]2[C@H](C1)[C@H]2c1ccccc1C(F)(F)F |  |  |  | > 3 |  | 
O=C(O)c1ccccc1NC(=O)N1C[C@@H]2[C@H](C1)[C@@H]2c1ccccc1C(F)(F)F |  |  |  | > 3 |  | 
O=C(O)c1ccccc1NC(=O)N1CC2(C1)CN(c1ccccc1C(F)(F)F)C2 |  |  |  | > 3 |  | 
O=C(O)c1ccccc1NC(=O)N1CC(c2ccccc2C(F)(F)F)C1 |  |  |  | > 3 | 8.38 | 
O=C(O)c1ccccc1NC(=O)N1CC(Oc2ccccc2C(F)(F)F)C1 |  |  |  | 1.44 |  | 

SMILES | Kinetic_solubility [1] [µM] | Stability (Liver microsome [2]) [%] | Stability (Liver microsome [3]) [%] | IC50 [4] [µM] | IC50 [5] [µM] | further results
O=C(O)c1ccccc1NC(=O)N1CCC2(CCc3ccccc32)CC1 |  |  |  | 3.76 |  | 
O=C(O)c1ccccc1NC(=O)N1C[C@H]2C[C@@H](c3ccccc3C(F)(F)F)C[C@H]2C1 | 55 | 75 | 100 | 0.0727 | 0.294 | IC50 (Cytochrome P450 2C9): 0.34 µM; half-life [6]: 7.6 h; Cmax [7]: 2940 ng/mL; AUC(0-t) [8]: 13200 ng·h/mL; AUC(0-inf) [9]: 14300 ng·h/mL; Vd [10]: 0.523 L/kg; AUC(0-t) [11]: 62100 ng·h/mL; IC50 (Cytochrome P450 2D6): > 100 µM; IC50 (Cytochrome P450 2C19): 29 µM; Tmax (in vivo [12]): 0.33 h; clearance [13]: 0.588 mL/min/kg; half-life [14]: 10.3 h; AUC(0-inf) [15]: 63000 ng·h/mL; Tmax (in vivo [16]): 4.98 min; Cmax [17]: 7830 ng/mL; IC50 (Cytochrome P450 3A4): 28 µM; bioavailability [18]: 44%
O=C(O)c1ccccc1NC(=O)N1C[C@H]2C[C@H](c3ccccc3C(F)(F)F)C[C@H]2C1 |  |  |  | > 3 |  | 
O=C(O)c1cc(F)ccc1NC(=O)N1C[C@H]2C[C@@H](c3ccccc3C(F)(F)F)C[C@H]2C1 | 55 | 100 | 57 | 0.0888 | 0.285 | IC50 (Cytochrome P450 2C9): 0.33 µM; IC50 (Cytochrome P450 2D6): > 100 µM; IC50 (Cytochrome P450 2C19): 31 µM; IC50 (Cytochrome P450 3A4): 53 µM
COc1ccc(NC(=O)N2C[C@H]3C[C@@H](c4ccccc4C(F)(F)F)C[C@H]3C2)c(C(=O)O)c1 | 34 | 72 | 89 | 0.17 |  | IC50 (Cytochrome P450 2C9): 13 µM; IC50 (Cytochrome P450 2D6): > 100 µM; IC50 (Cytochrome P450 2C19): 75 µM; IC50 (Cytochrome P450 3A4): 8 µM
O=C(O)c1cc(Cl)ccc1NC(=O)N1C[C@H]2C[C@@H](c3ccccc3C(F)(F)F)C[C@H]2C1 | 60 | 87 | 89 | […] |  | 
CS(=O)(=O)c1ccc(NC(=O)N2C[C@H]3C[C@@H](c4ccccc4C(F)(F)F)C[C@H]3C2)c(C(=O)O)c1 | > 100 | 100 | 100 | 0.163 | 1.55 | IC50 (Cytochrome P450 2C9): 8.7 µM; IC50 (Cytochrome P450 2D6): > 100 µM; IC50 (Cytochrome P450 2C19): 32 µM; IC50 (Cytochrome P450 3A4): 42 µM
O=C(O)c1cccnc1NC(=O)N1C[C@H]2C[C@@H](c3ccccc3C(F)(F)F)C[C@H]2C1 | 82 | 81 | 83 | > 3 |  | IC50 (Cytochrome P450 2C9): 27 µM; IC50 (Cytochrome P450 2D6): > 100 µM; IC50 (Cytochrome P450 2C19): 33 µM; IC50 (Cytochrome P450 3A4): > 100 µM
O=C(O)c1cnccc1NC(=O)N1C[C@H]2C[C@@H](c3ccccc3C(F)(F)F)C[C@H]2C1 | 29 | 82 | 81 | 0.0187 | 0.179 | IC50 (Cytochrome P450 2C9): 5.6 µM; IC50 (Cytochrome P450 2D6): > 100 µM; IC50 (Cytochrome P450 2C19): 2.1 µM; IC50 (Cytochrome P450 3A4): < 0.046 µM
Cc1cc(NC(=O)N2C[C@H]3C[C@@H](c4ccccc4C(F)(F)F)C[C@H]3C2)c(C(=O)O)cn1 | 93 | 76 | 71 |  |  | IC50 (Cytochrome P450 2C9): 1 µM; IC50 (Cytochrome P450 2D6): > 100 µM; IC50 (Cytochrome P450 2C19): 12 µM; IC50 (Cytochrome P450 3A4): 1.1 µM
O=C(O)c1cnncc1NC(=O)N1C[C@H]2C[C@@H](c3ccccc3C(F)(F)F)C[C@H]2C1 | > 100 | 61 | 97 | 0.024 | 0.121 | IC50 (Cytochrome P450 2C9): 17 µM; IC50 (Cytochrome P450 2D6): > 100 µM; IC50 (Cytochrome P450 2C19): 6 µM; IC50 (Cytochrome P450 3A4): 12 µM
C[C@H](NC(=O)N1C[C@H]2C[C@@H](c3ccccc3C(F)(F)F)C[C@H]2C1)C(=O)O |  |  |  | 1.48 |  | 
C[C@@H](NC(=O)N1C[C@H]2C[C@@H](c3ccccc3C(F)(F)F)C[C@H]2C1)C(=O)O |  |  |  | > 3 |  | 
O=C(O)[C@@H](NC(=O)N1C[C@H]2C[C@@H](c3ccccc3C(F)(F)F)C[C@H]2C1)c1ccccc1 |  |  |  | 0.124 | 0.829 | 
O=C(O)[C@H](NC(=O)N1C[C@H]2C[C@@H](c3ccccc3C(F)(F)F)C[C@H]2C1)c1ccccc1 |  |  |  | 1.32 | 8.34 | 
O=C(O)C1CCCN1C(=O)N1CCC(c2ccccc2C(F)(F)F)CC1 (racemic) |  |  |  | > 3 |  | 

Reference: ChEMBL document CHEMBL3351344 (J Med Chem, 2014)
